Values after ≈ are worked out from the molar mass of the structure shown.

The subject of one test is MCF7. The experiment in a line: Cytotoxicity against human MCF7 cells by SRB method. It counts as cell-based. Summed up: (§1)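 SRB colorimetric growth assay. IC50, in µM, was the concentration inhibiting cell growth by 50% relative to untreated control cells. Runs were in triplicate in three independent experiments, with means reported. The positive control was doxorubicin.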

For test [1], the system named is Escherichia coli. Kind of test: Antimicrobial activity against Escherichia coli NCIM-2256 after 20 hrs by two fold serial macrodilution technique. It counts as functional. As to conditions: NCIM-2256, 20 h. Summed up:
(§2)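 Serial macrodilution in 96-well microtiter plates. Compounds were dissolved in saline (0.8% NaCl) containing 5% DMSO, and strains were incubated with a range of concentrations for 20 h at 37 °C on a rotary shaker (160 rpm). MIC was the lowest concentration without growth. Runs were in triplicate, with the mean taken. The negative control was 5% DMSO.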

For test [2], the system named is Cryptococcus neoformans. Kind of test: Fungicidal activity against Cryptococcus neoformans NCIM-3378 after 48 to 72 hrs by two fold serial macrodilution technique. It counts as functional. Summed up:
(§3)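 Serial subcultivation followed 72 h of exposure to compounds dissolved in saline containing 5% DMSO. MBC/MFC was the lowest concentration with no visible growth, taken as 99.5% killing of the original inoculum. Runs were in triplicate, with the mean reading used.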

Test [3] has as its system Aspergillus flavus. Kind of test: Fungicidal activity against Aspergillus flavus NCIM-539 after 48 to 72 hrs by two fold serial macrodilution technique. Type of test: functional. Summed up: as §3
Test [4] relates to Salmonella typhimurium. Kind of test: Bactericidal activity against […] after 72 hrs by two fold serial macrodilution technique. It counts as functional, Salmonella enterica subsp. enterica serovar Typhimurium. As to conditions: Salmonella enterica. Summed up: as §3
In test [5] the test system is Bacillus subtilis. The experiment in a line: Antimicrobial activity against Bacillus subtilis NCIM-2063 after 20 hrs by two fold serial macrodilution technique. It counts as functional. Particulars: NCIM-2063, 20 h. Summed up: as §2
The subject of test [6] is Cryptococcus neoformans. Kind of test: Antimicrobial activity against Cryptococcus neoformans NCIM-3378 after 20 hrs by two fold serial macrodilution technique. Type of test: functional. Particulars: NCIM-3378, 20 h.
In test [7] the test system is Candida albicans. Kind of test: Fungicidal activity against Candida albicans NCIM-3471 after 48 to 72 hrs by two fold serial macrodilution technique. It counts as functional. Put shortly: as §3
Test [8] concerns Aspergillus niger. Kind of test: Antimicrobial activity against Aspergillus niger NCIM-1196 after 20 hrs by two fold serial macrodilution technique. It counts as functional. Particulars: NCIM-1196, 20 h.
For test [9], the system named is Aspergillus niger. The experiment in a line: Fungicidal activity against Aspergillus niger NCIM-1196 after 48 to 72 hrs by two fold serial macrodilution technique. Type of test: functional. Summed up:
as §3

The test system of test [10] is Candida albicans. Kind of test: Antimicrobial activity against Candida albicans NCIM-3471 after 20 hrs by two fold serial macrodilution technique. Particulars: NCIM-3471, 20 h. Type of test: functional.
Another test relates to HeLa. The experiment in a line: Cytotoxicity against human HeLa cells by SRB method. Type of test: cell-based. Put shortly:
as §1
In general terms: In SRB staining, fixed cells bind dye roughly in proportion to their protein.

The subject of test [11] is Bacillus subtilis. The experiment in a line: Bactericidal activity against Bacillus subtilis NCIM-2063 after 72 hrs by two fold serial macrodilution technique. It counts as functional. As to conditions: NCIM-2063, 72 h. Put shortly:
as §3

Test [12] deals with Escherichia coli. The experiment in a line: Bactericidal activity against Escherichia coli NCIM-2256 after 72 hrs by two fold serial macrodilution technique. Type of test: functional. Particulars: NCIM-2256, 72 h. Put shortly: as §3
For test [13], the system named is Staphylococcus aureus. The experiment in a line: Antimicrobial activity against Staphylococcus aureus NCIM-2901 after 20 hrs by two fold serial macrodilution technique. It counts as functional. Particulars: NCIM-2901, 20 h. Put shortly:
as §2

The subject of test [14] is Salmonella typhimurium. Kind of test: Antimicrobial activity against […] after 20 hrs by two fold serial macrodilution technique. It counts as functional, Salmonella enterica subsp. enterica serovar Typhimurium. As to conditions: Salmonella enterica. Put shortly: as §2
For test [15], the system named is Staphylococcus aureus. Kind of test: Bactericidal activity against Staphylococcus aureus NCIM-2901 after 72 hrs by two fold serial macrodilution technique. It counts as functional. As to conditions: NCIM-2901, 72 h. Put shortly: as §3
For test [16], the system named is Aspergillus flavus. The experiment in a line: Antimicrobial activity against Aspergillus flavus NCIM-539 after 20 hrs by two fold serial macrodilution technique. Type of test: functional. Particulars: NCIM-539, 20 h.

Turning to `COc1ccc(C2SCC(=O)N2c2ccc(Cl)cc2O)c(OC)c1` (stereo not given), the results for the IC50 in the test with MCF7 and in the test on HeLa were 68.5 µM and 68.2 µM, respectively. The MIC against Escherichia coli [1] is 30 µg/mL (≈ 82 µM); against Bacillus subtilis [5], 30 µg/mL (≈ 82 µM); with Cryptococcus neoformans [6], 70 µg/mL (≈ 191 µM); against Aspergillus niger [8], 65 µg/mL (≈ 178 µM); in the test with Candida albicans [10], 3 µg/mL (≈ 8.2 µM); in the test on Staphylococcus aureus [13], 15 µg/mL (≈ 41 µM). The results for the MIC against Salmonella typhimurium [14] and against Aspergillus flavus [16] were 35 µg/mL (≈ 95.7 µM) and 10 µg/mL (≈ 27.3 µM), respectively. In addition, the MFC against Cryptococcus neoformans [2] is 120 µg/mL (≈ 328 µM); in the test with Aspergillus flavus [3], 15 µg/mL (≈ 41 µM); in the test with Candida albicans [7], 17.5 µg/mL (≈ 47.8 µM); against Aspergillus niger [9], 120 µg/mL (≈ 328 µM). Besides, the MBC against Salmonella typhimurium [4] worked out at 45 µg/mL (≈ 123 µM); against Bacillus subtilis [11] it was 45 µg/mL (≈ 123 µM); against Escherichia coli [12], 50 µg/mL (≈ 137 µM); against Staphylococcus aureus [15], 25 µg/mL (≈ 68.3 µM).

For `O=C1CSC(c2ccc(F)cc2)N1c1ccc(Cl)cc1O` (stereo not given), the half-maximal inhibitory concentration (IC50) was 68.7 µM with MCF7 and 72.4 µM in the test with HeLa. In addition, the minimum inhibitory concentration (MIC) in the test with Escherichia coli [1] was determined as 70 µg/mL (≈ 216 µM); against Bacillus subtilis [5], 55 µg/mL (≈ 170 µM); with Cryptococcus neoformans [6], 90 µg/mL (≈ 278 µM); against Aspergillus niger [8] it was 50 µg/mL (≈ 154 µM); against Candida albicans [10], 65 µg/mL (≈ 201 µM); with Staphylococcus aureus [13], 25 µg/mL (≈ 77.2 µM). Moreover, the values for the MIC in the test on Salmonella typhimurium [14] and with Aspergillus flavus [16] were 60 µg/mL (≈ 185 µM) and 90 µg/mL (≈ 278 µM), respectively. Further, the MFC with Cryptococcus neoformans [2] amounted to 145 µg/mL (≈ 448 µM); with Aspergillus flavus [3] it was 140 µg/mL (≈ 432 µM); against Candida albicans [7], 150 µg/mL (≈ 463 µM); against Aspergillus niger [9], 140 µg/mL (≈ 432 µM). In addition, the MBC in the test with Salmonella typhimurium [4] amounted to 140 µg/mL (≈ 432 µM); against Bacillus subtilis [11] it was 150 µg/mL (≈ 463 µM); in the test with Escherichia coli [12], 145 µg/mL (≈ 448 µM); against Staphylococcus aureus [15], 45 µg/mL (≈ 139 µM).

For `O=C1CSC(c2cccc(F)c2)N1c1ccc(Cl)cc1O` (stereo not given), the half-inhibitory concentration (IC50) is 65.8 µM in the test with MCF7 and 67.3 µM in the test on HeLa. In addition, the minimal inhibitory concentration (MIC) against Escherichia coli [1] came to 70 µg/mL (≈ 216 µM); against Bacillus subtilis [5], 100 µg/mL (≈ 309 µM); against Cryptococcus neoformans [6], 85 µg/mL (≈ 263 µM); against Aspergillus niger [8] it was 100 µg/mL (≈ 309 µM); in the test with Candida albicans [10] it was 95 µg/mL (≈ 293 µM); against Staphylococcus aureus [13], 80 µg/mL (≈ 247 µM). Besides, the MIC against Salmonella typhimurium [14] and against Aspergillus flavus [16] was 90 µg/mL (≈ 278 µM) throughout. In addition, the MFC came to 140 µg/mL (≈ 432 µM) in the test with Cryptococcus neoformans [2], 140 µg/mL (≈ 432 µM) with Aspergillus flavus [3], 165 µg/mL (≈ 510 µM) against Candida albicans [7] and 165 µg/mL (≈ 510 µM) in the test with Aspergillus niger [9]. The MBC in the test with Salmonella typhimurium [4] is 155 µg/mL (≈ 479 µM); in the test on Bacillus subtilis [11] it was 155 µg/mL (≈ 479 µM); against Escherichia coli [12], 145 µg/mL (≈ 448 µM); in the test with Staphylococcus aureus [15], 160 µg/mL (≈ 494 µM).

Turning to `O=C1CSC(c2cccs2)N1c1ccc(Cl)cc1O` (stereo not given), the IC50 in the test with MCF7 was 64.9 µM; in the test on HeLa, 66.6 µM. Moreover, the minimal inhibitory concentration (MIC) in the test on Escherichia coli [1] stood at 85 µg/mL (≈ 273 µM); in the test with Bacillus subtilis [5], 35 µg/mL (≈ 112 µM); in the test with Cryptococcus neoformans [6], 95 µg/mL (≈ 305 µM); in the test with Aspergillus niger [8] it was 70 µg/mL (≈ 224 µM); in the test with Candida albicans [10], 100 µg/mL (≈ 321 µM); against Staphylococcus aureus [13], 60 µg/mL (≈ 192 µM). The figures for the MIC in the test on Salmonella typhimurium [14] and in the test on Aspergillus flavus [16] were 70 µg/mL (≈ 224 µM) and 25 µg/mL (≈ 80.2 µM), respectively. In addition, the minimal fungicidal concentration (MFC) against Cryptococcus neoformans [2] came to 160 µg/mL (≈ 513 µM); with Aspergillus flavus [3], 45 µg/mL (≈ 144 µM); with Candida albicans [7] it was 160 µg/mL (≈ 513 µM); in the test on Aspergillus niger [9] it was 155 µg/mL (≈ 497 µM). In addition, the MBC in the test with Salmonella typhimurium [4] is 155 µg/mL (≈ 497 µM); against Bacillus subtilis [11], 55 µg/mL (≈ 176 µM); in the test with Escherichia coli [12] it was 160 µg/mL (≈ 513 µM); against Staphylococcus aureus [15], 150 µg/mL (≈ 481 µM).

On to `O=C1CSC(c2ccccn2)N1c1ccc(Cl)cc1O` (stereo not given), for which the IC50 with MCF7 is 88.7 µM; with HeLa, 87.2 µM. The MIC with Escherichia coli [1] amounted to 90 µg/mL (≈ 293 µM); against Bacillus subtilis [5], 85 µg/mL (≈ 277 µM); against Cryptococcus neoformans [6], 75 µg/mL (≈ 244 µM); with Aspergillus niger [8], 80 µg/mL (≈ 261 µM); against Candida albicans [10] it was 55 µg/mL (≈ 179 µM); against Staphylococcus aureus [13], 60 µg/mL (≈ 196 µM). The MIC in the test with Salmonella typhimurium [14] was determined as 85 µg/mL (≈ 277 µM); against Aspergillus flavus [16] it was 100 µg/mL (≈ 326 µM). Further, the MFC in the test with Cryptococcus neoformans [2] came out at 150 µg/mL (≈ 489 µM); with Aspergillus flavus [3], 165 µg/mL (≈ 538 µM); against Candida albicans [7] it was 155 µg/mL (≈ 505 µM); against Aspergillus niger [9], 155 µg/mL (≈ 505 µM). The MBC against Salmonella typhimurium [4] came out at 150 µg/mL (≈ 489 µM); with Bacillus subtilis [11] it was 165 µg/mL (≈ 538 µM); in the test with Escherichia coli [12], 165 µg/mL (≈ 538 µM); in the test on Staphylococcus aureus [15], 155 µg/mL (≈ 505 µM).

A word on the IC50: it is the point on the concentration scale where inhibition reaches its midpoint. Lower therefore signals greater potency. Usually MIC stands for the smallest concentration in the dilution series that meets the test's criterion for growth inhibition. What is called MFC is the lowest tested concentration that kills the fungus rather than only halting it. Lower therefore signals more potent killing. By MBC is commonly meant the lowest tested concentration that kills the bacteria rather than only halting them. Low readings indicate greater bactericidal potency, high ones weaker bactericidal potency.

The record behind these values is ChEMBL document CHEMBL3352499, “One pot three components microwave assisted and conventional synthesis of new 3-(4-chloro-2-hydroxyphenyl)-2-(substituted) thiazolidin-4-one as antimicrobial agents” (Bioorg Med Chem Lett, 2014).
